The source of these data is ChEMBL document CHEMBL2069238, “Discovery of potent and selective rhodanine type IKKβ inhibitors by hit-to-lead strategy” (Bioorg Med Chem Lett, 2012).

Experiment [1] deals with T1, Inhibitor of nuclear factor kappa-B kinase subunit beta (Homo sapiens) (UniProt O14920).
T1 sequence (whole entry): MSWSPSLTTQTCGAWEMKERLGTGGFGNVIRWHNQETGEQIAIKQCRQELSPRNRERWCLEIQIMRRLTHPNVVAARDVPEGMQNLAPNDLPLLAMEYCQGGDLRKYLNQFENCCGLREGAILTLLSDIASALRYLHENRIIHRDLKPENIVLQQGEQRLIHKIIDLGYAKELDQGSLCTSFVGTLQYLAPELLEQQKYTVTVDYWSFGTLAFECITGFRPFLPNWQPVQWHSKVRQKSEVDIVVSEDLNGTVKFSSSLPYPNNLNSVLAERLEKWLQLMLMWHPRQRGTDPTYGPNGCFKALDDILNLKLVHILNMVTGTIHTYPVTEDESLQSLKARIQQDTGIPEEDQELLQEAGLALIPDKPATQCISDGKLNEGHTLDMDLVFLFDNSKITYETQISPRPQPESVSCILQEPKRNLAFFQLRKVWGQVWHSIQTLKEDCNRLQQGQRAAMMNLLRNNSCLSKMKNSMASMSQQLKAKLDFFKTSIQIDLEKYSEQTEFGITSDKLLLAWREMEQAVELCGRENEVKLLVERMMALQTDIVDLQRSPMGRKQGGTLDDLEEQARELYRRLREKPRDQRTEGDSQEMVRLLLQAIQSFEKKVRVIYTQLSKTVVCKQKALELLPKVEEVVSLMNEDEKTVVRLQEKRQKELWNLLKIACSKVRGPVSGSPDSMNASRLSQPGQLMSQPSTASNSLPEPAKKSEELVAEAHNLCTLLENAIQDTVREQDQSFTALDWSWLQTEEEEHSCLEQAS
Briefly: Inhibition of IKKbeta using 5FAM-GRHDSGLDSMK-NH2 as substrate at 10 uM incubated for 10 mins prior to substrate addition by IMAP-TR-FRET assay. On the technique in general: In TR-FRET formats the signal depends on donor and acceptor labels being close together.

Experiment [2] addresses T2, Inhibitor of nuclear factor kappa-B kinase subunit beta (Homo sapiens, UniProt O14920).
T2 sequence (O14920 whole entry): T1 sequence (whole entry)
Nature of the experiment: Inhibition of IKKbeta using 5FAM-GRHDSGLDSMK-NH2 as substrate incubated for 10 mins prior to substrate addition by IMAP-TR-FRET assay.

Experiment [3] addresses T1, Inhibitor of nuclear factor kappa-B kinase subunit beta (Homo sapiens). Briefly: Inhibition of IKKbeta in human HeLa cells assessed as inhibition of TPA-induced NFkappaB activation at 10 uM incubated for 1 hr prior to TPA-challenge measured after 8 hrs by luciferase reporter gene assay. Format: cell-based. The method, boiled down: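 HeLa cells transfected with an NF-κB luciferase reporter plasmid, pre-treated with inhibitor for 1 h, then stimulated with TPA (50 ng/mL) for 8 h. Luciferase activity normalized to protein content of each extract, expressed as relative luciferase units per mg versus non-treated cells; n = 3.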
In general terms: Reporter assays use an easily measured gene product as a stand-in for the process of interest.

In experiment [4] the target is T3, Inhibitor of nuclear factor kappa-B kinase subunit beta (Mus musculus, UniProt O88351).
T3 sequence (O88351 whole entry): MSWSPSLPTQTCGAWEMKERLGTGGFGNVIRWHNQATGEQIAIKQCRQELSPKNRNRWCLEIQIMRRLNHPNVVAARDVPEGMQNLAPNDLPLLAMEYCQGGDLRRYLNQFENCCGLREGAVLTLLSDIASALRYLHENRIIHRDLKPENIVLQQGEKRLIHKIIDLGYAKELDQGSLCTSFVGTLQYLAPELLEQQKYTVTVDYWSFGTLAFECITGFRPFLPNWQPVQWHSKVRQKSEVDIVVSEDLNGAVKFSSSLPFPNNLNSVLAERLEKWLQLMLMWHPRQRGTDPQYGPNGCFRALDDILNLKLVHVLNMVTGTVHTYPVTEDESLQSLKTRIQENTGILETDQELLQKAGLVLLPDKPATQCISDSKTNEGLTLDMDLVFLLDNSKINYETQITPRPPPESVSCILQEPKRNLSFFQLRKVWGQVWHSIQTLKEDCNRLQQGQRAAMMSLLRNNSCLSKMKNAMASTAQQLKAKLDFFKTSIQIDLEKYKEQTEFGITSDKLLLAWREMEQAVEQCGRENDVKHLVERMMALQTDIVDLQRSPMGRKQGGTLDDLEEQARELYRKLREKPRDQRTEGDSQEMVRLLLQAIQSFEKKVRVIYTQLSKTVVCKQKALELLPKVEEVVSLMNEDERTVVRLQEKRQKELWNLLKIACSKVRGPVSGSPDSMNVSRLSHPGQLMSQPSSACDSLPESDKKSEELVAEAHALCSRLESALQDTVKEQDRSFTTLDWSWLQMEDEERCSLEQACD
Nature of the experiment: Inhibition of IKKbeta in mouse CIA model splenocytes assessed as inhibition of TNFalpha production after 72 hrs by ELISA. It counts as cell-based. The method, boiled down: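 Spleens from collagen type II-immunized mice were taken 8 weeks after primary immunization. Red cells were lysed with 0.83% ammonium chloride, and cells were strained and resuspended in RPMI 1640 at 1 × 10^6 cells/well, then exposed to inhibitor for 72 h. Supernatant TNFα was measured by sandwich ELISA with an alkaline phosphatase chromogenic read at 405 nm, quantified against a recombinant murine TNFα standard curve.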
A general note: In an ELISA, binding on a coated surface is turned into a signal by an enzyme label.

For experiment [5], the target named is T4, Inhibitor of nuclear factor kappa-B kinase subunit alpha (Homo sapiens, UniProt O15111).
T4 sequence (O15111 whole entry): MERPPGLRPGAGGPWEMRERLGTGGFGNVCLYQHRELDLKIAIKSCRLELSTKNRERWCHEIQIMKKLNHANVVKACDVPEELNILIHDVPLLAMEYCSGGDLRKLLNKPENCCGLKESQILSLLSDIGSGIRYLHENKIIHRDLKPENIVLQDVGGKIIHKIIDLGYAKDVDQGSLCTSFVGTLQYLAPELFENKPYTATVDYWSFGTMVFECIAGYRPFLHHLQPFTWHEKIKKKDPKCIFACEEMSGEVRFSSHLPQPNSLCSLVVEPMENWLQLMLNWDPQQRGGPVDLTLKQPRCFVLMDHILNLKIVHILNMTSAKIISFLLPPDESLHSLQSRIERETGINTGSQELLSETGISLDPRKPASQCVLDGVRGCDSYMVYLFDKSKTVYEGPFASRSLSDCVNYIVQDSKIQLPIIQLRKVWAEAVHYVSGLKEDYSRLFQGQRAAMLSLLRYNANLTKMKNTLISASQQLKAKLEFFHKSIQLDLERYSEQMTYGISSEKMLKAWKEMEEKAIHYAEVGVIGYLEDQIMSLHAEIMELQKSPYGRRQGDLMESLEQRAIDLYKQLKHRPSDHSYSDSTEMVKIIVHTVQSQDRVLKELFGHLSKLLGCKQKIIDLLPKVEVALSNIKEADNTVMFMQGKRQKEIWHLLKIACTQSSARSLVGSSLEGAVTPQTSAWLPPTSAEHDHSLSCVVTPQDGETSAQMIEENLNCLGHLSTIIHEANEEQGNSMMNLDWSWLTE
Briefly: Inhibition of IKKalpha.

Usually inhibition stands for the relative decrease from the control value, in per cent. For the compound `CCN(CC)CCOc1ccc(N2C(=O)/C(=C/c3ccc(Oc4ccccc4C(N)=O)cc3)SC2=S)cc1`, in experiment [1], the inhibition was 1.6%.

The compound `NC(=O)c1cccc(Oc2ccc(/C=C3\SC(=S)N(c4ccc(OCCCN5CCOCC5)cc4)C3=O)cc2)c1` displayed an inhibition in experiment [1] of 48.8%.

The term IC50 denotes the concentration needed to halve the response being measured. In experiment [2], `CCN(CC)CCCOc1ccc(N2C(=O)/C(=C/C=C(c3ccccc3)c3ccccc3)SC2=S)cc1` had a half-maximal inhibitory concentration (IC50) of 14.1 µM. The same compound had an inhibition in experiment [1] of 52.6%.

Regarding `CCN(CC)CCCOc1ccc(N2C(=O)/C(=C/c3ccc4ccccc4c3)SC2=S)cc1`, in experiment [1], the inhibition is 23.4%.

The compound `CCN(CC)CCCOc1ccc(N2C(=O)/C(=C/c3ccc(C(N)=O)cc3)SC2=S)cc1` yielded an inhibition in experiment [1] of 15.5%.

With `CCN(CC)CCCOc1ccc(N2C(=O)/C(=C/c3ccc(Oc4cccc(C(N)=O)c4)cc3)SC2=S)cc1`, the IC50 was 7.3 µM in experiment [2] and 10 µM in experiment [4]. In addition, the inhibition in experiment [3] is 39.3%; in experiment [1] it was 84.9%.

As to `CCN(CC)CCCOc1ccc(N2C(=O)/C(=C/c3ccc(Oc4ccc(C(N)=O)cc4)cc3)SC2=S)cc1`, the IC50 in experiment [2] came to 2.6 µM; in experiment [4], 8 µM. Moreover, the inhibition in experiment [3] turned out to be 46.6%; in experiment [1], 95.7%.

For the compound `NC(=O)c1cccc(-c2ccc(/C=C3\SC(=S)N(c4ccc(OCCCN5CCOCC5)cc4)C3=O)o2)c1`, the inhibition in experiment [1] turned out to be 2.1%.

In the case of `NC(=O)c1cccc(Oc2ccc(/C=C3\SC(=S)N(c4ccc(OCCCN5CCCC5)cc4)C3=O)cc2)c1`, the IC50 is 6.3 µM in experiment [2] and 7 µM in experiment [4]. Further, the results for the inhibition in experiment [3] and in experiment [1] were 57% and 57.3%, respectively.

Turning to `CCN(CC)CCCOc1ccc(N2C(=O)/C(=C/c3ccc(Oc4ccc(Cl)cc4)cc3)SC2=S)cc1`, the IC50 in experiment [2] came out at 15.6 µM; in experiment [4], 13 µM. Moreover, the inhibition in experiment [3] was 71.4%; in experiment [1] it was 36.5%.

As to `NC(=O)c1ccc(Oc2ccc(/C=C3\SC(=S)N(c4ccc(OCCCN5CCCCC5)cc4)C3=O)cc2)cc1`, the IC50 in experiment [2] worked out at 4.2 µM; in experiment [4], 30 µM. In addition, the inhibition turned out to be 48.2% in experiment [3] and 81.2% in experiment [1].

As for `NC(=O)c1cccc(Oc2ccc(/C=C3\SC(=S)N(c4ccc(OCCCN5CCCCC5)cc4)C3=O)cc2)c1`, the IC50 turned out to be 6.3 µM in experiment [2] and 30 µM in experiment [4]. Also, the inhibition in experiment [3] turned out to be 42.1%; in experiment [1] it was 83%.

With `CCN(CC)CCOc1ccc(N2C(=O)/C(=C/c3ccc(Oc4cccc(C(N)=O)c4)cc3)SC2=S)cc1`, the figures for the inhibition in experiment [3] and in experiment [1] were 57% and 17.1%, respectively. Besides, in experiment [4], the IC50 was determined as 7 µM.

Compound `CCN(CC)CCCOc1ccc(N2C(=O)/C(=C/c3ccc(-c4ccc(C(N)=O)cc4)o3)SC2=S)cc1` had an IC50 in experiment [2] of 3.3 µM. Besides, the inhibition in experiment [3] stood at 57.4%; in experiment [1], 77.2%.

On to `NC(=O)c1ccccc1Oc1ccc(/C=C2\SC(=S)N(c3ccc(OCCCN4CCCCC4)cc3)C2=O)cc1`, for which the inhibition in experiment [1] was determined as 18.6%.

Take `CCN(CC)CCCOc1ccc(N2C(=O)/C(=C/c3ccncc3)SC2=S)cc1`: the inhibition in experiment [1] came out at 3.2%.

Compound `NC(=O)c1ccccc1Oc1ccc(/C=C2\SC(=S)N(c3ccc(OCCCN4CCCC4)cc3)C2=O)cc1` registered an inhibition in experiment [1] of 21.3%.

As to `CCN(CC)CCCOc1ccc(N2C(=O)/C(=C/c3ccc(-c4cccc(C(N)=O)c4)o3)SC2=S)cc1`, in experiment [2], the IC50 is 5.7 µM. For the same compound, the values for the inhibition in experiment [3] and in experiment [1] were 59.1% and 87.1%, respectively.

For the compound `CCN(CC)CCCOc1ccc(N2C(=O)/C(=C/c3ccc(Cl)c(Cl)c3)SC2=S)cc1`, 9.3 µM corresponded to half-maximal inhibition in experiment [2] (IC50). This compound also returned an inhibition in experiment [1] of 61.8%.

As for `N#Cc1c(C2CCCNC2)cc(-c2ccccc2O)nc1N` (stereo not drawn), the IC50 in experiment [2] worked out at 0.17 µM; in experiment [5], 0.64 µM; in experiment [4], 1.8 µM. Also, the inhibition in experiment [3] came to 73.9%; in experiment [1] it was 88.7%.

With `CCN(CC)CCCOc1ccc(N2C(=O)/C(=C/C=C/c3ccc(N(C)C)cc3)SC2=S)cc1`, in experiment [1], the inhibition was found to be 28.1%.

`CN1CCN(CCCCOc2ccc(N3C(=O)/C(=C/c4ccc(Oc5ccc(C(N)=O)cc5)cc4)SC3=S)cc2)CC1`: the IC50 in experiment [2] amounted to 0.23 µM; in experiment [4], 4 µM. This compound registered an inhibition in experiment [1] of 90.4%.

Regarding `CN1CCN(CCCCCOc2ccc(N3C(=O)/C(=C/c4ccc(Oc5ccc(C(N)=O)cc5)cc4)SC3=S)cc2)CC1`, the IC50 in experiment [2] was 0.16 µM. This compound had an inhibition in experiment [1] of 89.3%.

In experiment [1], `CCN(CC)CCCOc1ccc(N2C(=O)/C(=C/c3c(Cl)cccc3Cl)SC2=S)cc1` gave an inhibition of 3.4%.

On to `CCN(CC)CCOc1ccc(N2C(=O)/C(=C/c3ccc(Oc4ccc(C(N)=O)cc4)cc3)SC2=S)cc1`, for which the half-maximal inhibitory concentration (IC50) was found to be 8.7 µM in experiment [2] and 8 µM in experiment [4]. In addition, the inhibition in experiment [3] worked out at 58.5%; in experiment [1], 62.6%.

For `CN1CCN(CCCOc2ccc(N3C(=O)/C(=C/c4ccc(Oc5ccccc5C(N)=O)cc4)SC3=S)cc2)CC1`, the IC50 in experiment [2] turned out to be 8.5 µM; in experiment [4], 12 µM. For the same compound, the inhibition came out at 42.4% in experiment [3] and 52.7% in experiment [1].

In experiment [1], `CCN(CC)CCCOc1ccc(N2C(=O)/C(=C/c3ccc(Oc4ccccc4C(N)=O)cc3)SC2=S)cc1` registered an inhibition of 4.8%.

Compound `CCN(CC)CCCOc1ccc(N2C(=O)/C(=C/c3ccc(O)cc3)SC2=S)cc1` displayed a concentration for half-maximal inhibition (IC50) in experiment [2] of 23.6 µM. In experiment [1], this compound returned an inhibition of 56%.
